Active and inactive are the calls of the source. No cut-off for these calls is given here.
What was measured:
Mus musculus [1] = assay: Binding affinity to amyloid beta plaques in transgenic C57BL6 mouse cortex expressing APP Swedish mutant/PSEN1 at 19.2 MBq, iv after 30 mins by thioflavinS-staining method; type: functional, organism-based; conditions: 19.2 M, tested as the 18F-labelled form
Mus musculus [2] = species on record: Mus musculus; assay: Binding affinity to amyloid beta plaques in transgenic C57BL6 mouse hippocampus expressing APP Swedish mutant/PSEN1 at 370 KBq/100 ul after 1 hr by thioflavinS-staining method; type: tissue-based; conditions: tested as the 18F-labelled form
In short: (§1)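 Paraffin brain sections from 12-month-old Tg mice (C57BL6, APPswe/PSEN1) and age-matched controls, deparaffinized through xylene and graded ethanol, then PBS (0.2 M, pH 7.4) 30 min. Incubated with 18F tracer (370 KBq per 100 μL) 1 h at room temperature, washed in 40% EtOH, rinsed in water, then phosphor plate exposure 2 h. The same sections were afterwards stained with 0.125% thioflavin S in 10% EtOH for 3 min and washed in 40% EtOH.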

Mus musculus [3] = species on record: Mus musculus; assay: Binding affinity to amyloid beta plaques in transgenic C57BL6 mouse hippocampus expressing APP Swedish mutant/PSEN1 at 370 KBq/100 ul after 1 hr by autoradiographic analysis; type: tissue-based; conditions: tested as the 18F-labelled form; in short: as §1
Mus musculus [4] = assay: Binding affinity to amyloid beta plaques in transgenic C57BL6 mouse cortex expressing APP Swedish mutant/PSEN1 at 19.2 MBq, iv after 30 mins by autoradiographic analysis; type: functional, organism-based; conditions: 19.2 M, tested as the 18F-labelled form
In short: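 Ex vivo: Tg mouse (C57BL6, APPswe/PSEN1) given 19.2 MBq tracer in saline via tail vein; decapitated 30 min later. Brain frozen in liquid nitrogen, 20 μm sections cut and exposed to a phosphor plate for 5 h.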

Mus musculus [5] = species on record: Mus musculus; assay: Binding affinity to amyloid beta plaques in transgenic C57BL6 mouse cortex expressing APP Swedish mutant/PSEN1 at 370 KBq/100 ul after 1 hr by autoradiographic analysis; conditions: tested as the 18F-labelled form; in short: as §1
[6] = biological target: Amyloid-beta precursor protein (Homo sapiens) (UniProt P05067); assay: Binding affinity to amyloid beta plaques in Alzheimer patient brain at 370 KBq/100 ul after 1 hr by autoradiographic analysis; conditions: tested as the 18F-labelled form
Mus musculus [7] = species on record: Mus musculus; assay: Binding affinity to amyloid beta plaques in transgenic C57BL6 mouse cortex expressing APP Swedish mutant/PSEN1 at 370 KBq/100 ul after 1 hr by thioflavinS-staining method; conditions: tested as the 18F-labelled form; in short: as §1
[8] = Displacement of [125I]-IMPY from amyloid beta (1 to 42) fibrils after 2 hrs by gamma-counting analysis
In short: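 Competition binding with aggregated Aβ1-42 fibrils and [125I]IMPY (60000−100000 cpm/100 μL) in 0.05% BSA (1 mL total); inhibitors 10⁻⁴−10^−8.5 M in ethanol. Incubated 37 °C for 2 h, then GF/B vacuum filtration with PBS (0.02 M, pH 7.4) washes and γ counting. Three repeats; IC50 converted to Ki by Cheng−Prusoff.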

Brain = assay: Ratio of drug uptake in brain at 2 mins to drug uptake in brain at 60 mins in iv dosed ICR mouse; type: ADME, organism-based; conditions: in vivo

Amyloid-beta precursor protein (Homo sapiens), sequence (P05067 whole entry): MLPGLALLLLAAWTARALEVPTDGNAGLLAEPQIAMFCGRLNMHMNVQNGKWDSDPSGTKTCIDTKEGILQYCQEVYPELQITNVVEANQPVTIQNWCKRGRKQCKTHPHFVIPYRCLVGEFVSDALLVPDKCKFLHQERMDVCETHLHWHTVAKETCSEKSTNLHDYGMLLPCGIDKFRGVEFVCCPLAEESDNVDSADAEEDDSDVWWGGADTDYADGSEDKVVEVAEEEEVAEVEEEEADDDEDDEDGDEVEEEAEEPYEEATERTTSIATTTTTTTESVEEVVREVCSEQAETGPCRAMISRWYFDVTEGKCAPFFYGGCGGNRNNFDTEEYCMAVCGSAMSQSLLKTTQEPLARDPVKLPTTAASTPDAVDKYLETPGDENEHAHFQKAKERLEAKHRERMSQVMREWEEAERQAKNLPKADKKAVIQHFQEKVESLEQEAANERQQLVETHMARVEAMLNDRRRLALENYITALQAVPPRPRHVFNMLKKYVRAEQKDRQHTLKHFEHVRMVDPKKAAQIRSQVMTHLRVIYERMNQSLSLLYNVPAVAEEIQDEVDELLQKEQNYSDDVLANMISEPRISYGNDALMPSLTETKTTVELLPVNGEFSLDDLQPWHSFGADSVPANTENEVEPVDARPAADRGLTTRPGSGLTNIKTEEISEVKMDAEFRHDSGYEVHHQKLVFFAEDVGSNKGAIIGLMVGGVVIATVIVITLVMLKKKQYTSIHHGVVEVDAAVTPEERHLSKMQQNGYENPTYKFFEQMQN

Row | Activity (Mus musculus [1]) | Activity (Mus musculus [2]) | Activity (Mus musculus [3]) | Activity (Mus musculus [4]) | Activity (Mus musculus [5]) | Activity [6] | Activity (Mus musculus [7]) | Ki [8] [nM] | Ratio (Brain) | Compound
1 | Active | Active | Active | Active | Active | Active | Active | 8 |  | CNc1ccc(-c2nc3cc(OCCF)ccc3o2)cn1
2 |  |  |  |  |  |  |  | 6.7 | 3.13 | CNc1ccc(/C=C/c2ccc(OCCOCCOCC[18F])cc2)cc1 [FLORBETABEN F18]

— ChEMBL document CHEMBL2177098, “Synthesis and evaluation of novel ¹⁸F labeled 2-pyridinylbenzoxazole and 2-pyridinylbenzothiazole derivatives as ligands for positron emission tomography (PET) imaging of β-amyloid plaques” (J Med Chem, 2012)
